Published values from different studies.
Compare with care: the assays were run in different laboratories. pIC50: −log10 of the molar value. In brackets after ≈: the same amount, converted by molar mass.

Compound	organism	assay	system	conditions	quantity	value
OC(Cn1cncn1)(Cn1cncn1)c1ccc(F)cc1F	Kluyveromyces marxianus	microbial growth, broth dilution		24 h	MIC90	1 µg/mL (≈ 3.27 µM)
O=C(Nc1ccccc1-c1ccc(F)c(F)c1)c1nccnc1C(F)(F)F	Mycosphaerella arachidis	microbial growth			EC50	0.12 µg/mL (≈ 0.316 µM)
C=CCON(C(=O)c1cc([N+](=O)[O-])cc(C(F)(F)F)c1)C1CC(=O)N1SC (stereo not drawn)	Mycolicibacterium vaccae	microbial growth			MIC	6.25 µM
Cc1cc(CCCOc2c(C)cc(-c3noc(C(F)(F)F)n3)cc2C)on1	Enterovirus	cytopathic effect, inhibitor	HeLa		pIC50	7.30
CCCCCCCCCCCC(=O)Oc1c(C)c(O)c(C(=O)/C=C/c2ccccc2)c(OC)c1C	Pseudomonas aeruginosa	microbial killing, broth dilution	ATCC27853		MBC	> 5000 µg/mL
CC1(C)S[C@@H]2[C@H](NC(=O)[C@H](N)c3ccccc3)C(=O)N2[C@H]1C(=O)O	Limosilactobacillus reuteri	microbial growth, broth dilution	ATCC23272		MIC	1 µg/mL
O=C1CC(N(OCc2ccccc2)C(=O)c2cc([N+](=O)[O-])cc(C(F)(F)F)c2)N1 (stereo not drawn)	Mycolicibacterium vaccae	microbial growth			MIC	6.25 µM
Nc1nc(-c2ccccc2)nc2[nH]nc(Nc3ccc(C(F)(F)F)cc3)c12	Enterovirus	cytopathic effect	HeLa		pIC50	5.34
O=C(O)c1cn(C2CC2)c2cc(N3CCNCC3)c(F)cc2c1=O	Mycolicibacterium vaccae	microbial growth	10670	1000 µg/mL	inhibition zone	21 mm
